In the library only some 2.1% were active in any assay of this set; here they are far more common.
RanGTP-Imp inh – inhibitors of RanGTP-importin-beta interaction, primary screen, biochemical, FRET, CFP-Ran, YFP-importin-beta, homogeneous; cell-free CFP-Ran/YFP-importin-beta FRET ratio; inhibition, % (no concentration beside the values); 300,000 tested, 1.1% active; AID 2216;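 active means more than half of the replicate wells show a fall in the fluorescence ratio signal beyond about 16%, limit read from the data, passing the limit was not always enough; inconclusive means exactly half of the replicate wells pass the set limit; inactive means fewer than half of replicates pass the limit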
MEX-5 binding – C. elegans MEX-5 TCR-2 RNA binding activity. Q9XUB2. MEX-5/FITC-TCR2 RNA binding, fluorescence polarization; stronger effect = lower value. activity score (negative = inhibition of binding), % at 10 µM. 300,000 tested, 0.38% active. AID 1832;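 active means inhibition past about -25% in most replicates, and total fluorescence under double the plate's negative control median, limit read from the data; inconclusive means replicates evenly split on the limit, or fluorescence at least double controls; inactive means too little inhibition in most replicates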
Runt-CBFb FRET – Runt domain-CBFb interaction inhibition | Cerulean-Runt/Venus-CBFb FRET ratio 530/480, 1 h | inhibition, % at 20 µM | 220,000 tested, 0.46% active | AID 1496;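 active means inhibition over about 50% at 20 µM in the single-dose screen, limit read from the data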
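System: Cerulean-labeled Runt domain protein | Quantity: 100 nM of each labeled protein | Schedule: 1 h compound exposure, room temperature | Detection: Fluorescence energy transfer, 422 nm excitation, 530/480 nm emission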
Runt-SMMHC FRET – blocks binding of human RUNX1 Runt domain to CBFb-SMMHC. 220,000 tested, 0.74% active. Q01196+Q13951. Cerulean-Runt/Venus-CBFb-SMMHC FRET ratio 530/480, 1 h. AID 1434. inhibition, % at 20 µM;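 active means mean inhibition across duplicate retests at 20 µM reaching about 50%, limit read from the data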;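 further: inhibitors lower the FRET ratio by blocking Runt binding to CBFb-SMMHC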
proKLK7 act – activators of human kallikrein-7 zymogen; purified proKLK7, EDANS-DABCYL substrate fluorescence; 100% is mature enzyme control, 0% vehicle; AID 652039; 370,000 tested, 0.9% active; activation, % at 7 µM; P49862;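 active means activation above the mean of all tested compounds plus 3 SD, computed per campaign excluding outliers beyond control limits, cut at about 13% in these data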
Target sequence (P49862 whole entry, looked up): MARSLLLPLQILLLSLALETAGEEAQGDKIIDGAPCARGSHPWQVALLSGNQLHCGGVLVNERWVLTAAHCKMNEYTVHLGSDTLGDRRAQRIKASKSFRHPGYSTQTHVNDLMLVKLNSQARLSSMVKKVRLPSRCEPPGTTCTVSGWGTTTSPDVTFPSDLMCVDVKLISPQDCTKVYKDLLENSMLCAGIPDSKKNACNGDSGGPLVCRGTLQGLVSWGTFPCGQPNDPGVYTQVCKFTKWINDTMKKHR
YIC FRET counter – counter-screen: alters YIC FRET probe signal. Purified YIC probe, intramolecular FRET ratio YFP/CFP. AID 435026. shares compounds with RanGTP-Imp inh. 1,000 tested, 40% active. IC50, µM;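 active means fitted half-maximal inhibitory concentration no more than tenfold above the top dose tested; inconclusive means flat fit with 30 to 70% activity, or poor fit; inactive means half-maximal concentration beyond tenfold above the top dose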
A number is an active result; - = inactive; ? = inconclusive; . = no result given.

SMILES | RanGTP-Imp inh | MEX-5 binding | Runt-CBFb FRET | Runt-SMMHC FRET | proKLK7 act | YIC FRET counter
O=C1/C(=C/c2cccs2)Sc2ccccc21 | 18.8 | - | - | - | - | ?
N#Cc1nc(-c2ccc(F)cc2)oc1NCCN1CCOCC1 | - | - | - | - | - | .
CNC(=O)c1c(C)[nH]c(=S)c(C#N)c1-c1ccco1 | 31.0 | - | - | - | - | -
COc1ccc(C2NC(=S)NC3=C2CCCC3=C2SCCS2)cc1 (centres undefined) | 18.4 | - | - | - | - | -
CCOC(=O)NC[C@@]1(C(=O)OC)CC(=O)N(Cc2ccc(Cl)cc2)[C@@H]1c1ccc(OC)cc1 | . | . | . | . | - | .
COc1c(Br)cc2c(C)c(C(=O)O)oc2c1Br | - | - | - | - | - | .
CC1CCN(c2cc(=O)n(C3CCCCC3)c(=O)[nH]2)CC1 | 30.7 | - | - | - | - | -
CCOc1ccc(NC(=O)CSc2nnc(C3CC3)n2C)cc1 | - | - | - | - | - | .
Cc1c(N=Cc2c(O)n(Cc3ccco3)c(=O)c3ccccc23)c(=O)n(-c2ccccc2)n1C | 21.9 | - | - | - | - | 22.7
N#Cc1c(N)nc2c(c1-c1ccc(F)cc1)CCC2 | 20.9 | - | - | - | - | 9.91
CC(=O)N(c1ccc(Cl)cc1)c1c[nH]c2ccccc12 | 26.2 | - | - | - | - | -
CCOC(=O)C1(CCc2ccccc2)CCN(Cc2ccc(C(=O)OC)cc2)CC1 | - | - | . | . | - | .
COc1ccc(C2CC(=O)C(c3cccc(C)c3)=CN2Cc2ccccc2)cc1 (centres undefined) | . | . | . | . | - | .
N#Cc1ccc(/C=C(\C(=O)C(=O)O)c2ccc3ccccc3n2)cc1 | 20 | - | - | 64 | - | 12
COc1ccc(OCc2nnc(SCC(=O)Nc3ccc(C)cc3)o2)cc1 | - | - | . | . | - | .
O=c1cc(N2CCC(Cc3ccccc3)CC2)[nH]c(=O)n1C1CCCCC1 | 21.5 | - | - | - | - | -
Cc1ccc(-c2cc(-c3nnc(SCC(=O)N4CCOCC4)n3N)[nH]n2)cc1 | . | . | . | . | - | .
COc1ccc(-c2cc(C(F)(F)F)n3nc(N)nc3n2)cc1 | 27 | - | - | 59 | . | 21
CCCn1nc(NC(=O)CC(C)C)c2cc3cccc(C)c3nc21 | 19.9 | - | . | . | - | 31.8
COc1ccc(CCn2c(=N)c(S(=O)(=O)c3ccccc3)cc3c(=O)n4ccccc4nc32)cc1 | - | - | . | . | - | .
COc1ccc(CCNC(=O)CSc2nc3[nH]c(=O)cc(O)c3s2)cc1 | . | . | . | . | - | .
CCOC(=O)C1=C(C)NC2=C(C(=O)C(C(=O)OCC)C(c3ccccc3OC)C2)C1c1ccccn1 (centres undefined) | 18.3 | - | - | 83.2 | - | 23.2
Cc1cccc(NC(=S)NCCc2ccccc2)c1C | - | - | . | . | - | .
Cc1ccc(-c2c(C#N)c(N)nc3c2CCCC3)s1 | 21.6 | - | - | - | - | 27.1
O=C(CSc1nnc(NC(=O)c2ccc(F)cc2)s1)NC1CC1 | - | - | . | . | - | .
SMILES | RanGTP-Imp inh | MEX-5 binding | Runt-CBFb FRET | Runt-SMMHC FRET | proKLK7 act | YIC FRET counter
Cc1cc(C)cc(C(O)c2ncc(-c3cccc(F)c3)[nH]2)c1 (centres undefined) | . | . | . | . | - | .
CCCn1cnc2cc(NCc3ccc(Br)cc3)ccc21 | 19.4 | - | . | . | - | -
Cc1ccc(-c2cc(C(=O)NN=Cc3ccc(-c4ccccc4)cc3)[nH]n2)cc1 | . | . | . | . | - | .
COc1cccc(C(=O)NN=C2CCCC2)c1 | - | - | . | . | - | .
CN(C)S(=O)(=O)c1ccc(C(=O)OC2CCOC2=O)cc1 (centres undefined) | - | - | . | . | - | .
O=c1cc(N2CCC3(CC2)OCCO3)[nH]c(=O)n1-c1ccc(Br)cc1 | 16.8 | - | - | - | - | -
C/C(N)=C(/C#N)C(=O)COc1ncnc2ccccc12 | 21.8 | - | . | . | - | -
CCCCc1cc(=O)oc2c(C)c(OCC(=O)NCc3ccccn3)ccc12 | 31 | - | . | . | - | -
C/C(N)=C(/C#N)C(=O)COC(=O)c1cc(-c2ccc(Br)cc2)nc2ccccc12 | - | - | - | - | - | .
O=C(COC(=O)c1cccnc1Nc1ccccc1F)NCCN1C(=O)CSC1=O | 27.4 | - | - | - | - | -
Cc1c(Br)c(=O)oc2c(Br)c(O)c(O)cc12 | 26 | - | 55 | 76 | - | 11
O=C(c1ccc(Br)cc1)c1cc2ccc(O)cc2oc1=O | 32.6 | - | . | . | - | 19.9
COC(=O)Cn1c2ccc(OC)cc2c2nc3ccccc3nc21 | ? | - | - | - | - | .
CC(=O)[C@@H]1[C@@H](C(=O)c2ccccc2)[C@]2(C(=O)Nc3ccccc32)[C@H]2C=Cc3cc(F)ccc3N12 | - | - | - | - | - | .
CCc1cc(=O)oc2c3c(cc(OCC(=O)Nc4cccnc4)c12)OC(C)(C)CC3 | - | - | . | . | - | .
O=C1Cc2cc(CCN3CCN(c4nsc5ccccc45)CC3)c(Cl)cc2N1 | . | . | - | - | . | .
NC(=O)c1sc2nccc(Nc3ccccc3)c2c1N | 39.1 | - | - | - | - | -
CCCSc1nnc(-c2c[nH]c3ccccc23)n1CC | 17 | - | - | - | - | -
COc1ccc2cc(C#N)c(N3CCN(C(=O)c4ccccc4C)CC3)nc2c1 | 31 | - | - | - | - | -
Cc1cc(/C=C2\SC(=O)N(C)C2=O)c(C)n1-c1ccc(O)cc1 | - | - | . | . | - | .
O=C1CC(/C=C/c2ccco2)=Nc2ccccc2N1 | 24.1 | - | - | - | . | -
N=c1oc2ccccc2cc1-c1nc(-c2ccc(Cl)cc2)cs1 | 16.7 | - | - | - | - | 32.3
CCOC(=O)C1(CCc2ccccc2)CCN(Cc2ccccn2)CC1 | 16.9 | - | - | - | - | -
Cc1c(CC(=O)O)c(=O)oc2c(C)c3occ(-c4ccc(F)cc4)c3cc12 | 24 | - | . | . | - | -
Cc1c(NC2=CC(=O)CCC2)c(=O)n(-c2ccccc2)n1C | 17.8 | - | - | - | - | -
SMILES | RanGTP-Imp inh | MEX-5 binding | Runt-CBFb FRET | Runt-SMMHC FRET | proKLK7 act | YIC FRET counter
C=CCN1C(=O)c2ccc(C(=O)N3CCN(S(=O)(=O)c4ccc(C(C)C)cc4)CC3)cc2C1=O | - | - | . | . | - | .
CC1CC(=O)N(CC(=O)Nc2ccc(F)cc2)c2ccccc2S1(=O)=O (centres undefined) | - | - | . | . | - | .
Cc1cc2c(=O)n(C)c(SCC(=O)Nc3ccccc3C)nc2s1 | - | - | . | . | - | .
O=C(Cc1coc2cc(O)ccc12)N1CCN(S(=O)(=O)c2ccc(Br)cc2)CC1 | . | . | . | . | - | .
O=C(CCCO)NNc1c2ccccc2nc2ccccc12 | 24.8 | - | - | - | - | -
CCCC(=Nc1ccccc1OC)C1=C(O)CC(c2ccccc2)CC1=O (centres undefined) | - | - | - | - | - | .

Screening data from PubChem BioAssay.
